Assay [1] concerns A549 viability, CellTiter-Glo ATP luminescence, 72 h. Briefly: viability loss in A549 lung cancer cells – cell-based, CellTiter-Glo luminescence, dry powder, set 13, cytotoxicity control, dose response (AID 977617). In outline: (§1)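 Test system – A549 human lung carcinoma cells, cell-based viability · Amount – 1000 cells/well · Read-out – viability via ATP, lower signal means cytotoxic · Dosing – compound concentration series on A549 cells · Incubation – 24 h pre-dosing, 72 h exposure at 37 °C · Medium – DMEM, 10% FBS · Technique – CellTiter-Glo ATP luminescence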
On the technique in general: In ATP-based viability assays light output follows the ATP content of the culture.

Experiment in assay [2]: as above
The following applies: A549 viability, CellTiter-Glo ATP luminescence, 72 h; at 26 µM (top of the series). In outline: as §1

SMILES strings stand for the structures. Where “and” joins values, the source holds several entries; their conditions need not be identical. Equal entries are not always repeated. Calls of active or inactive are those of the source.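 The calls were made as follows: active = cell killing, with a fitted half-maximal concentration at or below twice the top valid dose tested; inconclusive = flat fit with a moderate signal drop, or a poor fit; inactive = effect in the rising direction, plus the rest.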

Drawing on PubChem BioAssay AID977617 (Broad Institute, 2014), this text covers AC50 and activity change, negative = cytotoxicity for 28 molecules.

As usually defined, the AC50 is the concentration at which the activity in the assay is half-maximal. For the molecule `COc1ccccc1-c1ccc(CN(C)C[C@@H]2Oc3cc(C#C[C@@H](C)O)ccc3S(=O)(=O)N([C@@H](C)CO)C[C@@H]2C)cc1`, the AC50 in assay [1] was 12.9 µM.

`COc1ccc(-c2ccc(CN(C)C[C@@H]3Oc4cc(C#C[C@@H](C)O)ccc4S(=O)(=O)N([C@@H](C)CO)C[C@@H]3C)cc2)cc1`: in assay [1], the AC50 was 14.1 µM.

As to `C[C@H]1CN([C@@H](C)CO)S(=O)(=O)c2ccc(C#CC(C)(C)O)cc2O[C@H]1CN(C)Cc1ccc(-c2ccccc2)cc1`, the half-maximal activity concentration (AC50) in assay [1] is 19.9 µM.

`C[C@H](O)C#Cc1ccc2c(c1)O[C@H](CN(C)Cc1ccc(-c3ccccc3)cc1)[C@@H](C)CN([C@@H](C)CO)S2(=O)=O`: in assay [1], the half-maximal activity concentration (AC50) is 6 µM.

Turning to `CNC[C@@H]1Oc2cc(Br)ccc2S(=O)(=O)N([C@@H](C)CO)C[C@@H]1C`, the activity change, negative = cytotoxicity in assay [2] was -12.1% (inactive).

For `C[C@@H](O)C#Cc1ccc2c(c1)O[C@@H](CN(C)Cc1ccc(-c3ccc(Cl)cc3)cc1)[C@@H](C)CN([C@@H](C)CO)S2(=O)=O`, in assay [1], the concentration at half-maximal activity (AC50) was 9.62 µM.

On to `C[C@H]1CN([C@@H](C)CO)S(=O)(=O)c2ccc(Br)cc2O[C@H]1CN(C)Cc1ccc(-c2ccccc2)cc1`, for which the activity change, negative = cytotoxicity in assay [2] was -3.47% (inactive).

Take `C[C@H](O)C#Cc1ccc2c(c1)O[C@@H](CN(C)Cc1ccc(-c3ccccc3)cc1)[C@H](C)CN([C@@H](C)CO)S2(=O)=O`: the concentration at half-maximal activity (AC50) in assay [1] is 26.1 µM.

In the case of `C[C@@H](O)C#Cc1ccc2c(c1)O[C@@H](CN(C)Cc1cccnc1)[C@@H](C)CN([C@@H](C)CO)S2(=O)=O`, the activity change, negative = cytotoxicity in assay [2] is -0.989% (inactive).

For `C[C@H](O)C#Cc1ccc2c(c1)O[C@@H](CN(C)Cc1ccc(-c3ccccc3)cc1)[C@H](C)CN([C@H](C)CO)S2(=O)=O`, in assay [1], the AC50 was 22.1 µM.

As for `COc1cccc(-c2ccc(CN(C)C[C@@H]3Oc4cc(C#C[C@@H](C)O)ccc4S(=O)(=O)N([C@@H](C)CO)C[C@@H]3C)cc2)c1`, in assay [1], the AC50 was 15.2 µM.

With `C[C@@H](O)C#Cc1ccc2c(c1)O[C@@H](CN(C)Cc1ccncc1)[C@@H](C)CN([C@@H](C)CO)S2(=O)=O`, the activity change, negative = cytotoxicity in assay [2] was -7.94% (inactive).

Regarding `Cc1cccc(-c2ccc(CN(C)C[C@@H]3Oc4cc(C#C[C@@H](C)O)ccc4S(=O)(=O)N([C@@H](C)CO)C[C@@H]3C)cc2)c1`, the AC50 in assay [1] was 15 µM.

For the molecule `C[C@H](O)C#Cc1ccc2c(c1)O[C@@H](CN(C)Cc1ccc(-c3ccccc3)cc1)[C@@H](C)CN([C@H](C)CO)S2(=O)=O`, the activity change, negative = cytotoxicity in assay [2] is 12.2% (inactive).

With `Cc1ccccc1-c1ccc(CN(C)C[C@@H]2Oc3cc(C#C[C@@H](C)O)ccc3S(=O)(=O)N([C@@H](C)CO)C[C@@H]2C)cc1`, the concentration at half-maximal activity (AC50) in assay [1] was 16.7 µM.

Consider `C[C@@H](O)C#Cc1ccc2c(c1)O[C@@H](CN(C)C(=O)c1ccc(-c3ccccc3)cc1)[C@@H](C)CN([C@@H](C)CO)S2(=O)=O`, for which the activity change, negative = cytotoxicity in assay [2] is -7.04% (inactive).

`C[C@H](CO)N1C[C@H](C)[C@@H](CN(C)Cc2ccc(-c3ccccc3)cc2)Oc2cc(C#C[C@@H](C)O)ccc2S1(=O)=O`: the half-maximal activity concentration (AC50) in assay [1] is 27.1 µM.

Regarding `C[C@@H](O)C#Cc1ccc2c(c1)O[C@H](CN(C)Cc1ccc(-c3ccccc3)cc1)[C@@H](C)CN([C@@H](C)CO)S2(=O)=O`, in assay [1], the AC50 was 19.4 µM.

With `C[C@@H](O)C#Cc1ccc2c(c1)O[C@@H](CN(C)S(=O)(=O)c1ccc(-c3ccccc3)cc1)[C@@H](C)CN([C@@H](C)CO)S2(=O)=O`, the activity change, negative = cytotoxicity in assay [2] is 0.446% (inactive).

Take `Cc1ccc(-c2ccc(CN(C)C[C@@H]3Oc4cc(C#C[C@@H](C)O)ccc4S(=O)(=O)N([C@@H](C)CO)C[C@@H]3C)cc2)cc1`: in assay [1], the AC50 was 15.7 µM.

In the case of `C[C@@H](O)C#Cc1ccc2c(c1)O[C@@H](CN(C)Cc1ccc(-c3ccccc3)cc1)[C@@H](C)CN([C@@H](C)CO)S2(=O)=O`, the AC50 in assay [1] was 17.7 µM and 19 µM.

For the molecule `C[C@@H](O)C#Cc1ccc2c(c1)O[C@@H](CN(C)Cc1ccc(-c3ccccc3Cl)cc1)[C@@H](C)CN([C@@H](C)CO)S2(=O)=O`, in assay [1], the AC50 was 14.4 µM.

With `C[C@@H]1CN([C@@H](C)CO)S(=O)(=O)c2ccc(C#C[C@@H](C)O)cc2O[C@H]1CN(C)Cc1ccc(-c2ccccc2)cc1`, the AC50 in assay [1] was 26.1 µM.

Consider `COc1ccc(-c2ccc3c(c2)O[C@@H](CN(C)Cc2ccc(-c4ccccc4)cc2)[C@@H](C)CN([C@@H](C)CO)S3(=O)=O)cc1`, for which the activity change, negative = cytotoxicity in assay [2] was -11.8% (inactive).

`CO[C@H]1CN(C)C(=O)c2ccc(NC(=O)c3ccc(F)cc3)cc2OC[C@H](C)N(C(=O)c2ccc(F)cc2)C[C@@H]1C`: the activity change, negative = cytotoxicity in assay [2] is 2.69% (inactive).

`C[C@H](O)C#Cc1ccc2c(c1)O[C@H](CN(C)Cc1ccc(-c3ccccc3)cc1)[C@@H](C)CN([C@H](C)CO)S2(=O)=O`: in assay [1], the AC50 was 19.4 µM.

In the case of `C[C@@H](O)C#Cc1ccc2c(c1)O[C@@H](CN(C)Cc1ccc(-c3cccc(Cl)c3)cc1)[C@@H](C)CN([C@@H](C)CO)S2(=O)=O`, the AC50 in assay [1] is 14.1 µM.

Take `C[C@H](O)C#Cc1ccc2c(c1)O[C@@H](CN(C)Cc1ccc(-c3ccccc3)cc1)[C@@H](C)CN([C@@H](C)CO)S2(=O)=O`: in assay [1], the half-maximal activity concentration (AC50) is 22.6 µM.
